The target of assay [1] is Methylcytosine dioxygenase TET1 (Homo sapiens, UniProt Q8NFU7). Put plainly: Inhibition of N-terminal 3xFlag-tagged recombinant human TET1 catalytic domain (E1418 to V2136 residues) expressed in baculovirus infected Sf9 cells using 5-methylcytosine as substrate preincubated for 10 mins followed by substrate and DNA-cofactor addition measured after 30 mins by Alphascreen assay. To be noted: read-out: pIC50 (converted). The method, boiled down:
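TET1 catalytic domain (E1418–V2136, Sf9 baculovirus) at 2 nM was preincubated 10 min with inhibitor (1% DMSO) in HEPES 50 mM pH 7.3, 150 mM NaCl, 0.1% BSA, 0.01% Tween-20. Reaction was started with ascorbate 200 µM, Fe(II) 20 µM, 2OG 20 µM and 5mC ssDNA 10 nM, run 30 min, then EDTA-quenched. Anti-5hmC antibody with AlphaScreen beads, 45–60 min, luminescence read. Three independent replicates.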
Background: In Alpha technology, singlet oxygen from a donor bead excites a nearby acceptor bead.

Assay [2] deals with T1, Methylcytosine dioxygenase TET2 (Homo sapiens, UniProt Q6N021). Put plainly: Inhibition of N-terminal His-tagged recombinant human TET2 catalytic domain LCIdel mutant (D1129 to G1936 residues with Y1481 to N1843 replaced by 3 x GGGGS linker) expressed in Escherichia coli BL21 (DE3) using 5-methylcytosine as substrate preincubated for 10 mins followed by substrate and DNA-cofactor addition measured after 10 mins by Alphascreen assay.

Assay [3] has as its target T1, Methylcytosine dioxygenase TET2. Description: Inhibition of N-terminal His-tagged recombinant human TET2 catalytic domain LCIdel mutant (D1129 to G1936 residues with Y1481 to N1843 replaced by 3 x GGGGS linker) expressed in Escherichia coli BL21 (DE3) using 5-methylcytosine as substrate preincubated for 10 mins followed by substrate and DNA-cofactor addition measured after 12 mins by SPE-MS analysis.

The target of assay [4] is Methylcytosine dioxygenase TET3 (Homo sapiens, UniProt O43151). Put plainly: Inhibition of recombinant human TET3 catalytic domain (E824 to I1795 residues) expressed in baculovirus infected Sf9 cells using 5-methylcytosine as substrate preincubated for 10 mins followed by substrate and DNA-cofactor addition measured after 10 mins by Alphascreen assay. The conditions noted are these: read-out: pIC50 (converted).

Assay [5] addresses Methylcytosine dioxygenase TET1 (Mus musculus, UniProt Q3URK3). Put plainly: Inhibition of recombinant mouse TET1 catalytic domain (E1367 to V2039 residues) expressed in baculovirus expression system using 5-methylcytosine as substrate preincubated for 10 mins followed by substrate and DNA-cofactor addition measured after 9 mins by Alphascreen assay. Summed up:
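Murine Tet1 catalytic domain (E1367–V2039, High Five baculovirus) at 2 nM was preincubated 10 min with inhibitor (1% DMSO) in HEPES 50 mM pH 7.3, NaCl 150 mM, BSA 0.1%, Tween-20 0.01%. Ascorbate 200 µM, Fe(II) 20 µM, 2OG 20 µM and 5mC ssDNA 10 nM were added; reaction ran 9 min, then EDTA-quenched. AlphaScreen anti-5hmC detection by luminescence.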

Assay [6] deals with Methylcytosine dioxygenase TET2 (Homo sapiens), Q6N021 [UNDEFINED MUTATION]. To be noted: time 20.0 min.

Methylcytosine dioxygenase TET3, sequence (O43151 whole entry, the tested form may be a part): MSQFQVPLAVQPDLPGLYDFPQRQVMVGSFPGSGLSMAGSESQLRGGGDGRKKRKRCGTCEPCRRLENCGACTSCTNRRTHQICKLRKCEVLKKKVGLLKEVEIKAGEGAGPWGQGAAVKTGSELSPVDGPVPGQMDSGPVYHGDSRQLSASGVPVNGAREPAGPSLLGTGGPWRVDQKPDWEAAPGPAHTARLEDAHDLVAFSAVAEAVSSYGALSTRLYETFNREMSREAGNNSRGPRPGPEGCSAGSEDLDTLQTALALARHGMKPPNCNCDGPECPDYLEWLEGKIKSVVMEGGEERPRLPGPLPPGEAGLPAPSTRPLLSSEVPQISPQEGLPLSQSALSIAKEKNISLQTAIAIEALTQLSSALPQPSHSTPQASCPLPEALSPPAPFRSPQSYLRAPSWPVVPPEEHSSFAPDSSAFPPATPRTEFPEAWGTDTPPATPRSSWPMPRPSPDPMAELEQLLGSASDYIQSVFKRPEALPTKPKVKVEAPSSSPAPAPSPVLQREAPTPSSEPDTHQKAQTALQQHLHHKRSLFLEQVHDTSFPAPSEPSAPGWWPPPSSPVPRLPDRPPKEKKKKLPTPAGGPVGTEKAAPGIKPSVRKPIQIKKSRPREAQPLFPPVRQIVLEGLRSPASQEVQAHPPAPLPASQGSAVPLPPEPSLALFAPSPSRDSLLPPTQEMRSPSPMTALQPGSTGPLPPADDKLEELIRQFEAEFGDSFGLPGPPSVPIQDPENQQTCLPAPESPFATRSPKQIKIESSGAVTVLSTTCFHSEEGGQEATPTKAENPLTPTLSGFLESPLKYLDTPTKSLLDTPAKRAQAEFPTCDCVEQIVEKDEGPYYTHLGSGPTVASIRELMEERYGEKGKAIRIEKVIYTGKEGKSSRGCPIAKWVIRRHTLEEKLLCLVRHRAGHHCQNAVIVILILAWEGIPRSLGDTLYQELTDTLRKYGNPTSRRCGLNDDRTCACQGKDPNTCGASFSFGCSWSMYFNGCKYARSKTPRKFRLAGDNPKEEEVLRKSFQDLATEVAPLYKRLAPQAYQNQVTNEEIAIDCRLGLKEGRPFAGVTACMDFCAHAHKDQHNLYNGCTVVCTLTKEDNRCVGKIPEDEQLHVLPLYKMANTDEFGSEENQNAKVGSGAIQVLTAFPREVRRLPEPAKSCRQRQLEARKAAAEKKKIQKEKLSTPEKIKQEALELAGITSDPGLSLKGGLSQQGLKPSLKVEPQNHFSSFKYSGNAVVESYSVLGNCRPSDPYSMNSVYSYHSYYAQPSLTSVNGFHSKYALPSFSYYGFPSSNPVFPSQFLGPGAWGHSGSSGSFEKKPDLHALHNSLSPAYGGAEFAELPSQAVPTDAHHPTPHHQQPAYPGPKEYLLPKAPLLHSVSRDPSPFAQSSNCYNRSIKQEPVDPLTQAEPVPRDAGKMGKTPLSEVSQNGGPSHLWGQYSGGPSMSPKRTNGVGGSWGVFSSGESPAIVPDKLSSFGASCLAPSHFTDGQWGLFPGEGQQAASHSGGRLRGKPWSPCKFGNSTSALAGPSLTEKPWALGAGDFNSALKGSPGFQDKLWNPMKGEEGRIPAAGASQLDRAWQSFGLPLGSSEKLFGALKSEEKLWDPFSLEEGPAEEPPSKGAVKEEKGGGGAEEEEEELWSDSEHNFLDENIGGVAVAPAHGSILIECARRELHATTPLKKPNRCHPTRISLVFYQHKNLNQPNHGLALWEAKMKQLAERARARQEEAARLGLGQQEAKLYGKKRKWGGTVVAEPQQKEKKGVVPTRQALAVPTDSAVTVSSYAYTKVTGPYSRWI
Methylcytosine dioxygenase TET1 (Homo sapiens, UniProt Q8NFU7), sequence (Q8NFU7 whole entry, the tested form may be a part): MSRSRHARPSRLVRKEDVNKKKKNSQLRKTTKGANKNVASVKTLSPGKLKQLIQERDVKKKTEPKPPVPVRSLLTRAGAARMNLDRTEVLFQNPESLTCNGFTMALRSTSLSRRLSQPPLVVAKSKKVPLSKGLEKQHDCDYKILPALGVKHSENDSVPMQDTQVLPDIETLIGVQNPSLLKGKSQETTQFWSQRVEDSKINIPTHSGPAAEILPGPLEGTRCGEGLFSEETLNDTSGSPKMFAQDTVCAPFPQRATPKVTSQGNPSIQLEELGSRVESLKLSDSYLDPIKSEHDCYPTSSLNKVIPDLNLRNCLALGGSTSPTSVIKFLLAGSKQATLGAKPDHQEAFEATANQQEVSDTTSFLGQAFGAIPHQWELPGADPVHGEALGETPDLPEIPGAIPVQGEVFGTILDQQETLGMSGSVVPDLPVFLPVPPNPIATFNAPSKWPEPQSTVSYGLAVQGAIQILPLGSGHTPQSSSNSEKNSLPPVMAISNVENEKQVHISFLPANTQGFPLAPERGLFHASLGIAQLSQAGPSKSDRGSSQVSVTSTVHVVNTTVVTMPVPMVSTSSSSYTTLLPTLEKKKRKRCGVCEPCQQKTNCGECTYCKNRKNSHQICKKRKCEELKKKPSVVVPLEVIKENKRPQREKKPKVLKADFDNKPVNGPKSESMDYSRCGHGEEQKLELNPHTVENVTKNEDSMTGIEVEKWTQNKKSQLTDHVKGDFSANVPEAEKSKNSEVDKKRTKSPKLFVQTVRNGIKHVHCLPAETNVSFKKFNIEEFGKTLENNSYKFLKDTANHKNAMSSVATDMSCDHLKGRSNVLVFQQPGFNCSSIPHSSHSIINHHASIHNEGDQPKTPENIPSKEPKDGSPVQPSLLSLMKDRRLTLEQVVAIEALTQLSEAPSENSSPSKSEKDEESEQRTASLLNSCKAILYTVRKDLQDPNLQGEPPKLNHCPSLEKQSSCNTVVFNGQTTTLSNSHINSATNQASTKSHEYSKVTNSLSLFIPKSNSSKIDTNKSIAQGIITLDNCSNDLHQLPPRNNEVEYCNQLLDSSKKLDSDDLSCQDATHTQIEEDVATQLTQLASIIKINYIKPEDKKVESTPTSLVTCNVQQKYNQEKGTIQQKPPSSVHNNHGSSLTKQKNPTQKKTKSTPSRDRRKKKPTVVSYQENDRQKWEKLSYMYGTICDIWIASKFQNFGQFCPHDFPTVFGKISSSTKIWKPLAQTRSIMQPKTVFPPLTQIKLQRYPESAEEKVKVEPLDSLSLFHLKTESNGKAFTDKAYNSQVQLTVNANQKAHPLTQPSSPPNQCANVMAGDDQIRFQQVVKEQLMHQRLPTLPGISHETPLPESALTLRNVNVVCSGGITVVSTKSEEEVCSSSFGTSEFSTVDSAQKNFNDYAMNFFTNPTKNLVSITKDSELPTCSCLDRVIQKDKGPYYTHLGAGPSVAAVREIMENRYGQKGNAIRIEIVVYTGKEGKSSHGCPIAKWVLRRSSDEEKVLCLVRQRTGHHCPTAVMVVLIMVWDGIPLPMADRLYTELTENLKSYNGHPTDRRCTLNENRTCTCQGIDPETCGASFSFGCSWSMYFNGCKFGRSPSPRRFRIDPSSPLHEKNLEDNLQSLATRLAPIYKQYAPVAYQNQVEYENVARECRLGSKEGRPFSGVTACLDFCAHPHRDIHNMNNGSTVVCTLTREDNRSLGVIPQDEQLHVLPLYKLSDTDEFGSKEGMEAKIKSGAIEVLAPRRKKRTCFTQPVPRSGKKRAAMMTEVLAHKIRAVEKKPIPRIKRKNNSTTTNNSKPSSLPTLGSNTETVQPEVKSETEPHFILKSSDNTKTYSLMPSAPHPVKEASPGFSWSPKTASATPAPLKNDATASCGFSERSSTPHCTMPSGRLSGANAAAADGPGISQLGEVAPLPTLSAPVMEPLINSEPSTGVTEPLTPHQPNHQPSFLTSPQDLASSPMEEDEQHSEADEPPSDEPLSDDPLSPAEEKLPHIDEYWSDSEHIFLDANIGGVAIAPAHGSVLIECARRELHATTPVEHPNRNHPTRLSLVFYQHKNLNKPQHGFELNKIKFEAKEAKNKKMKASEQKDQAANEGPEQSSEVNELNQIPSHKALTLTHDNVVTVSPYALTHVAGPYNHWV

In general, pIC50 refers to −log10 of the IC50, conventionally taken in molar units. Turning to `CC[C@H](C)[C@@H]1NC(=O)[C@H](Cc2c[nH]c3ccccc23)NC(=O)[C@H](Cc2c[nH]c3ccccc23)NC(=O)[C@H]([C@@H](C)O)NC(=O)[C@H](Cc2ccc(O)cc2)NC(=O)[C@H](CC(N)=O)NC(=O)[C@H](Cc2ccc(O)cc2)NC(=O)[C@H](Cc2ccc(O)cc2)NC(=O)[C@H](CC(C)C)NC(=O)[C@H](CCCCN)NC(=O)[C@@H](Cc2c[nH]c3ccccc23)NC(=O)CSC[C@@H](C(N)=O)NC1=O`, the IC50 in assay [1] was 603 nM; in assay [4], 692 nM; in assay [5], 1050 nM. Moreover, the pIC50 in assay [2] was found to be 6.03; in assay [3], 5.4. In assay [6], this compound had a deltapIC50 of -0.63.
On to `C[C@@H]1NC(=O)[C@H](Cc2c[nH]c3ccccc23)NC(=O)[C@H](Cc2ccc(O)cc2)NC(=O)[C@H](Cc2ccc(O)cc2)NC(=O)[C@H](CCCCN)NC(=O)[C@H](CC(=O)O)NC(=O)[C@H]([C@@H](C)O)NC(=O)[C@@H](Cc2c[nH]c3ccccc23)NC(=O)CSC[C@@H](C(N)=O)NC(=O)[C@H](CO)NC(=O)[C@H](Cc2c[nH]c3ccccc23)NC(=O)[C@H](Cc2c[nH]c3ccccc23)NC(=O)[C@H]([C@@H](C)O)NC(=O)[C@H](Cc2ccc(O)cc2)NC1=O`, for which the IC50 is 794 nM in assay [1], 3550 nM in assay [4] and 4370 nM in assay [5]. Moreover, the results for the pIC50 in assay [2] and in assay [3] were 5.41 and 4.62, respectively. In assay [6], the deltapIC50 is -0.79.
Consider `CC(C)[C@@H]1NC(=O)[C@@H]2CCCN2C(=O)[C@H](C)NC(=O)[C@@H](Cc2ccc(O)cc2)NC(=O)CSC[C@@H](C(N)=O)NC(=O)[C@H](Cc2c[nH]c3ccccc23)NC(=O)[C@H](Cc2c[nH]c3ccccc23)NC(=O)[C@H]([C@@H](C)O)NC(=O)[C@H](Cc2ccc(O)cc2)NC(=O)[C@H](CC(N)=O)NC(=O)[C@H](Cc2c[nH]c3ccccc23)NC(=O)[C@H](Cc2ccc(O)cc2)NC1=O`, for which the IC50 was 1860 nM in assay [1], 46800 nM in assay [4] and 55000 nM in assay [5]. Besides, the pIC50 is 4.17 in assay [2] and 5.66 in assay [3]. The compound further displayed a deltapIC50 in assay [6] of 1.49.
As for `CC[C@H](C)[C@@H]1NC(=O)[C@H]([C@@H](C)CC)NC(=O)[C@@H](Cc2c[nH]c3ccccc23)NC(=O)CSC[C@@H](C(N)=O)NC(=O)[C@H](CCCNC(=N)N)NC(=O)[C@H](Cc2c[nH]c3ccccc23)NC(=O)[C@H](Cc2c[nH]c3ccccc23)NC(=O)[C@H]([C@@H](C)O)NC(=O)[C@H](Cc2ccc(O)cc2)NC(=O)[C@H](CC(N)=O)NC(=O)[C@H](Cc2c[nH]cn2)NC(=O)[C@H](Cc2ccc(O)cc2)NC1=O`, the IC50 in assay [1] was 363 nM; in assay [4] it was 631 nM; in assay [5] it was 933 nM. In addition, the pIC50 in assay [2] amounted to 6.08; in assay [3] it was 5.54. Further, the deltapIC50 in assay [6] was -0.54.
Regarding `CC(C)C[C@@H]1NC(=O)[C@H](Cc2ccc(O)cc2)NC(=O)[C@H](Cc2c[nH]c3ccccc23)NC(=O)[C@@H](Cc2ccc(O)cc2)NC(=O)CSC[C@@H](C(N)=O)NC(=O)[C@H](Cc2ccccc2)NC(=O)[C@H](Cc2c[nH]c3ccccc23)NC(=O)[C@@H]2CCCN2C(=O)[C@H](C(C)C)NC(=O)[C@H](CCCNC(=N)N)NC(=O)[C@H](Cc2ccc(O)cc2)NC(=O)[C@H](CO)NC(=O)[C@@H]2CCCN2C1=O`, the IC50 in assay [1] is 174 nM; in assay [4], 2400 nM; in assay [5], 3470 nM. For the same compound, the figures for the negative-log IC50 (pIC50) in assay [2] and in assay [3] were 5.49 and 5.19, respectively. The deltapIC50 in assay [6] is -0.3.
With `CC[C@H](C)[C@@H]1NC(=O)[C@H](CO)NC(=O)[C@H](CCCNC(=N)N)NC(=O)[C@H](CC(C)C)NC(=O)[C@H](Cc2c[nH]cn2)NC(=O)[C@H](CC(C)C)NC(=O)[C@@H]2CCCN2C(=O)[C@H]([C@@H](C)CC)NC(=O)[C@@H](Cc2c[nH]c3ccccc23)NC(=O)CSC[C@@H](C(N)=O)NC(=O)[C@H](CO)NC(=O)[C@H](CCCNC(=N)N)NC(=O)CNC(=O)[C@H](CC(N)=O)NC(=O)[C@H](Cc2ccc(O)cc2)NC(=O)[C@H](C)NC(=O)[C@H](CC(C)C)NC1=O`, the IC50 in assay [1] was 692 nM; in assay [4], 18200 nM; in assay [5], 27500 nM. Also, the pIC50 in assay [2] is listed as 4.65; in assay [3], 4.85. Also, in assay [6], the deltapIC50 was determined as 0.2.
Consider `CC[C@H](C)[C@@H]1NC(=O)[C@H](Cc2ccccc2)NC(=O)[C@H](Cc2ccc(O)cc2)NC(=O)[C@H](CC(C)C)NC(=O)[C@H](CCCNC(=N)N)NC(=O)[C@H](C)NC(=O)[C@H](Cc2c[nH]c3ccccc23)NC(=O)[C@H](Cc2c[nH]c3ccccc23)NC(=O)[C@@H]2CCCN2C(=O)[C@H](C(C)C)NC(=O)[C@H](Cc2ccc(O)cc2)NC(=O)[C@@H](Cc2ccccc2)NC(=O)[C@H](CCCCN)NC(=O)[C@@H](Cc2ccc(O)cc2)NC(=O)CSC[C@H](C(N)=O)NC(=O)CNC1=O`, for which the figures for the IC50 in assay [1], in assay [4] and in assay [5] were 240 nM, 1020 nM and 1100 nM, respectively. The pIC50 is recorded as 5.95 in assay [2] and 5.52 in assay [3]. The deltapIC50 in assay [6] is -0.43.
Take `CC[C@H](C)[C@@H]1NC(=O)[C@H](CCC(N)=O)NC(=O)[C@H](Cc2ccc(O)cc2)NC(=O)[C@H](Cc2ccc(O)cc2)NC(=O)[C@H]([C@@H](C)O)NC(=O)[C@H](CCCCN)NC(=O)[C@H](C(C)C)NC(=O)[C@H](CCCNC(=N)N)NC(=O)[C@H](Cc2ccc(O)cc2)NC(=O)[C@@H](Cc2ccc(O)cc2)NC(=O)CSC[C@@H](C(N)=O)NC(=O)[C@H](CO)NC(=O)[C@H](C(C)C)NC(=O)[C@H](Cc2ccc(O)cc2)NC(=O)[C@H](C(C)C)NC(=O)[C@H](Cc2ccc(O)cc2)NC(=O)[C@H]([C@@H](C)O)NC1=O`: the results for the IC50 in assay [1], in assay [4] and in assay [5] were 1350 nM, 6030 nM and 8710 nM, respectively. Moreover, the pIC50 in assay [2] stood at 5.11; in assay [3], 5.5. The compound also yielded a deltapIC50 in assay [6] of 0.39.
Turning to `CC[C@H](C)[C@@H]1NC(=O)[C@H](CCCNC(=N)N)NC(=O)[C@@H](Cc2ccc(O)cc2)NC(=O)CSC[C@@H](C(N)=O)NC(=O)[C@H](Cc2ccc(O)cc2)NC(=O)[C@H](C(C)C)NC(=O)[C@H](CC(N)=O)NC(=O)[C@H](Cc2c[nH]c3ccccc23)NC(=O)[C@H](Cc2c[nH]c3ccccc23)NC(=O)[C@H]([C@@H](C)O)NC(=O)[C@H](Cc2ccc(O)cc2)NC(=O)[C@H](Cc2ccccc2)NC(=O)[C@H](CC(C)C)NC(=O)[C@H](Cc2ccc(O)cc2)NC1=O`, the values for the IC50 in assay [1], in assay [4] and in assay [5] were 1150 nM, 2400 nM and 3390 nM, respectively. Moreover, the pIC50 is recorded as 5.59 in assay [2] and 5.61 in assay [3]. This compound gave a deltapIC50 in assay [6] of 0.02.
As to `CC[C@H](C)[C@@H]1NC(=O)[C@H](CCC(N)=O)NC(=O)[C@H](Cc2c[nH]cn2)NC(=O)[C@H](Cc2ccc(O)cc2)NC(=O)[C@H]([C@@H](C)O)NC(=O)[C@H](CCCCN)NC(=O)[C@H](C(C)C)NC(=O)[C@H](CCCNC(=N)N)NC(=O)[C@H](Cc2ccc(O)cc2)NC(=O)[C@@H](Cc2ccc(O)cc2)NC(=O)CSC[C@@H](C(N)=O)NC(=O)[C@H](CO)NC(=O)[C@H](C(C)C)NC(=O)[C@H](Cc2ccc(O)cc2)NC(=O)[C@H](C(C)C)NC(=O)[C@H](Cc2ccc(O)cc2)NC(=O)[C@H]([C@@H](C)O)NC1=O`, the IC50 in assay [1] is 776 nM; in assay [4], 501 nM; in assay [5], 1350 nM. Further, the pIC50 in assay [2] came to 5.89; in assay [3], 5.55. In addition, the deltapIC50 in assay [6] is -0.34.
As for `CC[C@H](C)[C@H](NC(=O)[C@H](CC(C)C)NC(=O)[C@@H](Cc1ccc(O)cc1)NC(C)=O)C(=O)N[C@@H](Cc1ccc(O)cc1)C(=O)N[C@@H](C)C(=O)N[C@@H](Cc1ccc(O)cc1)C(=O)N[C@@H](Cc1ccc(O)cc1)C(=O)N[C@H](C(=O)N[C@@H](Cc1c[nH]c2ccccc12)C(=O)N[C@@H](Cc1c[nH]c2ccccc12)C(=O)N[C@@H](CCC(=O)O)C(=O)N[C@@H](Cc1cnc[nH]1)C(=O)N[C@@H](CO)C(=O)N[C@@H](CS)C(N)=O)[C@@H](C)O`, the IC50 is 70800 nM in assay [1] and 30900 nM in assay [4]. Further, the pIC50 in assay [2] was less than 4.
